From PubChem BioAssay
Rows were chosen to be rich in hits. Some 2.5% of all compounds tested hit in one or more screens of this group.
SENP1 FRET inh: inhibitors of human SENP1 SUMO protease catalytic domain | Q9P0U3 | recombinant SENP1 catalytic domain, CyPet-SUMO1-YPet FRET cleavage | inhibition, % at 10 µM | 0.21% of 360,000 active | AID 624204;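 active means inhibition at least 30% at 10 µM, raw YFP signal under a set limit, fluorescence ratio 0.5 to 1.5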
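Controls: no-enzyme wells low, DMSO-plus-enzyme wells high control. Test system: human recombinant His6-tagged SENP1 catalytic domain enzyme. Reagent: SFCypet-SUMO1-SFYpet FRET protein substrate, 25 nM final. Doses: one dose per compound, 10 µM, 0.5% DMSO. Detection: FRET, CFP and YFP emission. Timing: 50 min reaction at room temperature.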
B2AR ag: agonists of human beta-2 adrenergic receptor inducing internalization; 0.43% of 340,000 active; AID 504454; response, % (test concentration not listed); Am2.2-beta2AR cells, FAP receptor internalization, flow cytometry; P07550;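 active means response above a set limit, near 3 SD of response in nonfluorescent compounds, cut at about 42% in these data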
GRK2 aptamer HTS: human GRK2 inhibition via aptamer displacement; P25098; bead flow cytometry, FAM-aptamer displacement from GRK2; inhibition of aptamer binding, % at 10 µM; 0.59% of 330,000 active; AID 488847;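 active means inhibition of aptamer binding above 40%, roughly 3 SD of noise, on plates passing a quality check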;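 further: median bead fluorescence of bound FAM aptamer so fluorescent compounds give negative values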
Target sequence (P25098 whole entry, looked up): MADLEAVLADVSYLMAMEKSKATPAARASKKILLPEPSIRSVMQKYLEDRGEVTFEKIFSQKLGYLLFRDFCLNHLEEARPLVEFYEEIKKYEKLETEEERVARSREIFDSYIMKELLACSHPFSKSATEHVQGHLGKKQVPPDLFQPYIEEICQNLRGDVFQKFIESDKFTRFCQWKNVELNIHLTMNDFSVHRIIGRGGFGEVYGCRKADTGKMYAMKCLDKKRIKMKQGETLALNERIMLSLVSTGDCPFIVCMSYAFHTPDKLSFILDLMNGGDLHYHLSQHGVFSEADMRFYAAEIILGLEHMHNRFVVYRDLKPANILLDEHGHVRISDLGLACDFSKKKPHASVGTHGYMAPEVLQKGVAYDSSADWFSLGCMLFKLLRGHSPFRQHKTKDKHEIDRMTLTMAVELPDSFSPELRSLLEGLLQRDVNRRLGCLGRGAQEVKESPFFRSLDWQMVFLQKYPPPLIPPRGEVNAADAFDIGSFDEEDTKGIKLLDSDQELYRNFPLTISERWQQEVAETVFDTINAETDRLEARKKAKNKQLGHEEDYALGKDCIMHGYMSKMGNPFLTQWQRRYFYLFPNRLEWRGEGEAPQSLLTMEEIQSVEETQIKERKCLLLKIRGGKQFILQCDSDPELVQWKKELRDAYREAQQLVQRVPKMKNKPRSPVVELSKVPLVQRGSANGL
NadD block: blocks S. aureus nicotinate mononucleotide adenylyltransferase; purified NadD enzyme, colorimetric absorbance read-out; inhibition, % at 20 µM; 0.78% of 360,000 active; in the data active means inhibition above about 26%
ABHD5-PLIN5 inh: blocks binding of human ABHD5 to perilipin-5. Split G. princeps luciferase complementation, luminescence, 4 h. 0.78% of 360,000 active. AID 602281. Q00G26+Q8WTS1. inhibition, % at 4 µM;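 active means inhibition above the mean inhibition across every tested compound plus 3 SD, cut at about 22% in these data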
NadD conf: NadD (S. aureus) inhibition, single concentration confirmation; purified S. aureus NadD, colorimetric enzyme assay; shares compounds with NadD block; inhibition, % at 20 µM; 13% of 2,000 active; in the data active means inhibition mostly above about 42%, no sharp cut-off; inactive means mostly below about 42%
Large screens that a line does not name were inactive (follow-up assays come after a bar, where shown).

CSc1nc(SCC(=O)O)c2sc3nc(-c4ccccc4)c4c(c3c2n1)CCC4	NadD block 28 (no result: GRK2 aptamer HTS) | NadD conf inactive
Cc1ccc(C2=NN(C(=O)CCCC(=O)O)C(c3ccc4c(c3)OCO4)C2)cc1 (stereo not drawn)	none (no result: GRK2 aptamer HTS)
O=C([O-])c1cc(-c2ccccc2)cc(-c2ccccc2)[n+]1CCc1ccc(Cl)cc1	none (no result: GRK2 aptamer HTS)
COC(=O)c1cccc(CN2C(=O)SC(Nc3ccccc3)C2=O)c1 (stereo not drawn)	NadD block 31 | NadD conf inactive
COC(=O)c1[nH]c2cc(OC)c(OC)cc2c1NC(=O)CN1C[C@H]2C[C@@H](C1)c1cccc(=O)n1C2	none
COc1ccc(/C=N/NC(=O)c2nc(Cl)c(Cl)c(N)c2Cl)cc1COc1ccccc1F	B2AR ag 49.8, NadD block 30.2 | NadD conf inactive
Cc1cc(C)cc(NC(=O)C(OC(=O)c2ccc(NC(=O)CC#N)cc2)c2ccccc2)c1 (stereo not drawn)	NadD block 40 | NadD conf 45
COc1ccc(OC)c(/C=C/C(=O)OCC(=O)Nc2nnc(-c3ccccc3)o2)c1	NadD block 43.7 | NadD conf 60.2
CC1Cc2ccccc2N1C(=O)CN1C(=O)NC2(CCCCC2)C1=O (stereo not drawn)	none
Cc1ccc(NS(=O)(=O)c2ccc3c(c2)CCN3C(=O)CCC(=O)O)cc1Cl	none
Cc1ccc2nc(NC(=O)c3ccc(Br)o3)sc2c1	none
CS(=O)c1ccccc1O (stereo not drawn)	none
Cc1nn(CCc2nn[nH]n2)c2nc(-c3ccc(Br)cc3)cc(C(F)(F)F)c12	NadD block 28 | NadD conf inactive
COc1cc2nc(SCc3ccc(F)cc3)n(Cc3cccs3)c(=N)c2cc1OC	none
COc1cccc(/C=N/NC(=O)CSc2nnc(C)n2-c2ccccc2)c1O	none
Cc1ccc2nc(/C(C#N)=C\c3ccc(Oc4ccc(C(F)(F)F)cc4[N+](=O)[O-])cc3)[nH]c2c1	NadD block 33 | NadD conf inactive
Cc1cc(OCC(=O)Nc2ccc(N3CCCC3)cc2)cc(C)c1Cl	NadD block 43 | NadD conf inactive
Cn1c(N)c(C(=O)COC(=O)c2cc(C3CC3)nc3ccccc23)c(=O)n(Cc2ccccc2)c1=O	NadD block 43 | NadD conf inactive
CCNc1ccc(Br)cc(C(=O)/C=C/c2ccc3c(c2)OCO3)c1=O	NadD block 52 | NadD conf inactive
COc1ccc(N/C=C/C(=O)c2ccc(C)cc2)c([N+](=O)[O-])c1	none
Clc1ccc(C2Nc3cccc4cccc(c34)N2)cc1Cl	none
CC(C)Cn1c(N)c(C(=O)COC(=O)c2cc(-c3ccco3)nc3ccccc23)c(=O)n(C)c1=O	NadD block 53 | NadD conf inactive
CCOC(=O)c1c(-c2ccc(C)cc2)csc1NC(=O)/C(C#N)=C/c1ccc(O)c(OC)c1	NadD block 59 (no result: GRK2 aptamer HTS) | NadD conf inactive
COc1cccc(-c2ncc3ccccc3c2COC(=O)CCC(=O)O)c1	none
CC(C)C[C@@H](CN1CCCC1CN1C(=S)NC[C@@H]1Cc1ccc(O)cc1)N1C[C@H](Cc2ccc(O)cc2)N(CC2CCCCCC2)C1=S (stereo partly drawn)	NadD block 55.3 (no result: GRK2 aptamer HTS) | NadD conf inactive
CCN1CCc2c(sc3c2c(NCc2ccco2)nc2nnnn23)C1	NadD block 37.7 | NadD conf inactive
COc1ccccc1N1CCN(S(=O)(=O)CCNC(=O)c2ccccc2Br)CC1	none
Cc1nn(CC(=O)Nc2ccc3c(c2)nc2n3CCN(C3CCCCC3)C2)c(=O)c2ccccc12	NadD block 32 | NadD conf inactive
CCOc1ccc(C(O)(c2ccccc2)C(CN2CCCC2)c2ccccc2)cc1 (stereo not drawn)	none
CCOC(=O)c1c(-c2ccccc2)csc1NC(=O)/C(C#N)=C\c1ccc(O)c(OC)c1	NadD block 35 (no result: B2AR ag, GRK2 aptamer HTS) | NadD conf inactive
Cc1nn(-c2ccc([N+](=O)[O-])cc2)c2c1C(c1cccc(Br)c1)N1C(=N2)C(=O)Nc2ccccc21 (stereo not drawn)	NadD block 31.5 | NadD conf inactive
CCCCCCCCn1c2c(c(=N)c3ccccc31)CCC2	none (no result: GRK2 aptamer HTS)
O=C(CSc1ncnc2scc(-c3ccccc3)c12)N1CCN(Cc2ccc3c(c2)OCO3)CC1	NadD block 38 | NadD conf inactive
Cc1ccc(-c2nnc(Oc3ccc(NC(=O)c4ccccc4)cc3)c3ccccc23)cc1	NadD block 30 | NadD conf inactive
O=C1CCC(C(=O)N2CCc3ccccc3C2)CN1CCCN1CCOCC1 (stereo not drawn)	none
Cc1sc2ncnc(N3CCC(C(=O)NCC(=O)Nc4ccc(F)c(F)c4)CC3)c2c1C	none
O=C(CN(Cc1ccc(Cl)cc1)C(=O)c1csnn1)NCc1ccc(F)cc1	none
Nc1nc(=S)c2ncn([C@@H]3O[C@H](CO)[C@@H](O)[C@H]3O)c2[nH]1	none
Nc1c(C(=O)Nc2ccc(S(=O)(=O)N3CCCC3)cc2)sc2nc3cc4c(cc3cc12)CCC4	NadD block 31.9 | NadD conf inactive
Nc1ccc2c(c1)C/C(=C/c1ccco1)C2=O	NadD block 31 | NadD conf inactive
O=C(C[C@H]1C[C@H](C(=O)N2CCCCC2)[C@@]2(CCc3ccccc3)c3[nH]c4cc(-c5ccco5)ccc4c3CCN2C1=O)NCc1cccc(C(F)(F)F)c1	NadD block 54 | NadD conf inactive
O=C(NCCCN1C(=O)c2ccccc2C1=O)OCc1ccccc1	none (no result: GRK2 aptamer HTS)
Cc1ccc(S(=O)(=O)N2CCOCC2)cc1C(=O)OCC(=O)NCCc1ccc(F)cc1	none
Cc1sc2ncnc(N3CCC(C(=O)Nc4nnc(SCc5ccccc5F)s4)CC3)c2c1C	NadD block 47 | NadD conf inactive
Cc1ccc2nc(-c3ccccc3)c(Cc3cccc(Cl)c3)n2c1	none (no result: B2AR ag, GRK2 aptamer HTS)
COc1ccc(-c2ccc3c(c2)S(=O)(=O)c2cccc(C(=O)O)c2C3=O)cc1OC	none
COc1cc(C#Cc2c(-c3cncn3C)n(C)c3ccc(-c4cnc(OC)nc4)cc23)cc(OC)c1	NadD block 30 | NadD conf inactive
C/C(=N\NC(=O)C(=O)Nc1cc(C)ccc1C)c1ccncc1	none
